Measurements gathered from unrelated publications.
Mode: inhibitor
HDAC6: Protein deacetylase HDAC6 (HDAC6, Homo sapiens, UniProt Q9UBN7)
Dihydroorotate dehydrogenase, mitochondrial, putative: Dihydroorotate dehydrogenase, mitochondrial, putative (Plasmodium vivax, UniProt A5K1N1)
KCNH2: Voltage-gated inwardly rectifying potassium channel KCNH2 (KCNH2, Homo sapiens, UniProt Q12809)

SMILES	target	assay	system	conditions	IC50
COc1cccc(OS(=O)(=O)Oc2cccc(C(=O)NO)c2)c1	HDAC6	enzyme activity, fluorescence			92 nM
CCOC(=O)c1nn(C)c(Cc2ccc(C(F)(F)F)nc2)c1C	Dihydroorotate dehydrogenase, mitochondrial, putative	enzyme activity, absorbance			88 nM
CC(C)(C)c1ccc(OS(=O)(=O)Oc2cc(F)cc(C(=O)NO)c2)cc1	HDAC6	enzyme activity, fluorescence			2100 nM
CC[C@@](O)(c1cnc(C(F)(F)F)c(Cl)c1)c1c2cnn(C3CC3)c(=O)c2nn1C	Dihydroorotate dehydrogenase, mitochondrial, putative	enzyme activity, absorbance			19 nM
CN(C)C(=O)c1cc2cnc(Nc3ccc(N4CCNCC4)cn3)nc2n1C1CCCC1	3',5'-cyclic-AMP phosphodiesterase 4D (PDE4D, Homo sapiens, UniProt Q08499)	enzyme activity, TR-FRET			> 10000 nM
CC[C@@](N)(c1cnc(C(F)(F)F)c(Cl)c1)c1c2ncn(C3CC3)c(=O)c2nn1C	Dihydroorotate dehydrogenase, mitochondrial, putative	enzyme activity, absorbance			40 nM
CC(C)c1cccc(OS(=O)(=O)Oc2cc(F)cc(C(=O)NO)c2)c1	HDAC6	enzyme activity, fluorescence			832 nM
O=c1oc(-c2ccco2)nc2ccccc12	Prothrombin (F2, Homo sapiens, UniProt P00734)	enzyme activity, absorbance		pH 7.4	> 50000 nM
O=C(NO)c1cccc(OS(=O)(=O)Oc2ccc(C(F)(F)F)cc2)c1	HDAC6	enzyme activity, fluorescence			842 nM
COc1ccc2c(C(=S)N(C)CC(=O)O)cccc2c1C(F)(F)F	Aldo-keto reductase family 1 member B10 (AKR1B10, Homo sapiens, UniProt O60218, K125R)	enzyme activity			124 nM
CC1(F)CN(C(=O)Cn2c(=O)c(C(=O)NCc3ccc(Cl)cc3)cc3nccnc32)C1	KCNH2	ion current, patch clamp			5910 nM
C=CS(=O)(=O)c1ccc(Nc2nc(OCC3CCCCC3)c3nc[nH]c3n2)cc1	KCNH2	ion current, patch clamp	HEK293		5940 nM
O=C(NO)c1cccc(OS(=O)(=O)Oc2ccc3ccccc3c2)c1	HDAC6	enzyme activity, fluorescence			91 nM
CNCCN1CCN(c2cnc3c(cc(C(=O)NCc4ccc(Cl)cc4)c(=O)n3CC(=O)N3CC(C)(F)C3)n2)C1=O	KCNH2	ion current, patch clamp			> 40000 nM
CCn1cnc2c([C@@](O)(CC)c3ccc(C(F)(F)F)nc3)n(C)nc2c1=O	Dihydroorotate dehydrogenase, mitochondrial, putative	enzyme activity, absorbance			26 nM
COc1ccc(C[C@H]2COC(=O)[C@@H]2Cc2ccc(OCC(=O)Nc3ccc(C(=O)Nc4ccccc4N)cc3)c(OC)c2)cc1OC	HDAC6	enzyme activity			> 10000 nM
CC1(F)CN(C(=O)Cn2c(=O)c(C(=O)NCc3ccc(Cl)cc3)cc3nc(N4CCOC4=O)cnc32)C1	KCNH2	ion current, patch clamp			5620 nM
CCn1ncc2c([C@](O)(c3ccc(C(F)(F)F)c(Cl)c3)C3CC3)n(C)nc2c1=O	Dihydroorotate dehydrogenase, mitochondrial, putative	enzyme activity, absorbance			5 nM
